Assay outcomes (PubChem BioAssay)
TRPC4 block: TRPC4 (mouse) channel inhibition | Q9QUQ5 | HEK293 TRPC4beta/mu-opioid, DAMGO-evoked Fluo4 calcium flux; active compounds read low | B-score at 10 µM | hit rate 0.39% among 300,000;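 active = B-score over 3 SD under the library average, no early fluorescence shift, positive overall ratio signal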
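Assay system: HEK293 cells with stable TRPC4beta plus mu-opioid receptor expression. Dosing: single dose. Measured by: Fluo4 Ca2+ flux fluorescence. Also added: DAMGO in two steps, submaximal then maximal. Read-out: B score from integrated Fluo4 fluorescence ratio.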
TRPC6 inhibitor: mouse TRPC6 channel inhibition | B-score at 10 µM | HEK293-TRPC6, membrane potential dye, ACh-evoked depolarization; active compounds read low | Q61143 | AID 2553 | hit rate 1.1% among 310,000;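 active = B-score under library mean minus 3 SD, initial fluorescence not abnormally high, positive integrated signal ratio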;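 also: B-score derived from integrated fluorescence ratio over the kinetic read; more negative B-score means stronger inhibition of depolarization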
TRPC4 potent: TRPC4 (mouse) allosteric potentiation. B-score at 10 µM. hit rate 0.42% among 310,000. Q9QUQ5. HEK293 TRPC4beta/mu-opioid, DAMGO EC20, Fluo-4 Ca2+ flux; active compounds read high;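 active = B-score of calcium response area above 5 SD of library B-scores, with initial fluorescence ratio within 5 SD of library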;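 also: B-score of integrated fluorescence ratio over time as area under calcium response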
TRPC4 agonist: TRPC4 (mouse) channel activation; AID 2237; Q9QUQ5; HEK293 TRPC4beta/mu-opioid, Fluo4 calcium fluorescence; active compounds read high; B-score at 10 µM; hit rate 0.49% among 310,000;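 active = B-score above 5 SD of library B-scores, and initial fluorescence ratio not above library mean plus 5 SD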;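 also: positive B-score marks a calcium rise read as TRPC4 activation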
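Assay system: HEK293 cells stably co-expressing mouse TRPC4beta and mu-opioid receptor / Timing: Fluo4 dye loading 45 min at room temperature, 110 s recording / Signal: Fluo4 calcium-sensitive dye fluorescence, kinetic, 1 Hz baseline / Read-out: integrated baseline-normalised fluorescence ratio, converted to per-well B score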
TRPC6 activator: activators of mouse TRPC6 channel; HEK293-TRPC6 membrane potential dye fluorescence; active compounds read high; hit rate 0.13% among 310,000; Q61143; B-score at 10 µM;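 active = B-score of the integrated fluorescence ratio above library mean plus 3 SD, and starting fluorescence ratio within library mean plus 5 SD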;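 also: higher score means more depolarization so channel activation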
TRPC4 spec 2: mouse TRPC4 off-target activity of TRPC6 inhibitors, second screen; shares compounds with TRPC6 inhibitor; HEK293 TRPC4/MOR, membrane potential dye fluorescence; channel activated by saturating DAMGO dose; inhibition, % at 10 µM; hit rate 42% among 920;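 active = compounds whose fluorescence signal differed from control wells by over 3 SD, either direction, in both duplicate plates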
TRPC4 spec: selectivity of TRPC6 inhibitors: effect on mouse TRPC4. HEK293 TRPC4/mu-opioid, membrane potential fluorescence. shares compounds with TRPC6 inhibitor. activity change, negative = inhibition, % at 10 µM. hit rate 61% among 920;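 active = rise or fall in signal beyond 3 SD of buffer-only wells in both replicate plates, either sign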;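 also: integrated kinetic ratio of fluorescence range over baseline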
HEK293 MPD ctr 2-1: second check of TRPC6 inhibitor effects in parental HEK293 cells; parental HEK293 membrane potential dye fluorescence; maximal acetylcholine challenge after compound addition; shares compounds with TRPC6 inhibitor; hit rate 31% among 920; signal change vs control, % at 10 µM; AID 2779;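 active = membrane potential signal moving either way by over 3 SD of the maximum-effect control, in both duplicate plates, meaning non-specific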
HEK293 MPD ctr-1: parental HEK293 nonspecific activity of TRPC6 inhibitors; membrane potential signal change, % at 10 µM; shares compounds with TRPC6 inhibitor; parental HEK293 membrane potential dye fluorescence; hit rate 60% among 920;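 active = membrane potential signal shifting up or down by more than 3 SD of buffer-only wells, on both duplicate plates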
HEK293 MPD ctr-2: counter-screen for TRPC6 modulators: effect in parental HEK293 cells. shares compounds with TRPC6 inhibitor. membrane potential dye fluorescence. membrane potential signal change, % at 10 µM. hit rate 51% among 2,400. AID 488924;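 active = membrane potential signal moves up or down beyond 5 SD from buffer-only wells, on both duplicate plates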
HEK293 MPD ctr 2-2: parental HEK293 nonspecific activity of TRPC6 modulators, second screen | hit rate 14% among 2,400 | inhibition, % at 10 µM | membrane potential dye fluorescence; after compound, maximal acetylcholine stimulation | AID 488926 | shares compounds with TRPC6 inhibitor;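 active = membrane potential signal drops by more than 5 SD from the mean control signal, in both duplicate plates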;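 also: plate controls were acetylcholine ECmax control wells for no effect and buffer only wells for full effect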
TRPC4 ctr mod: selectivity of TRPC6 modulators against mouse TRPC4; AID 488927; HEK293 TRPC4/mu-opioid, membrane potential fluorescence; hit rate 69% among 2,400; shares compounds with TRPC6 inhibitor; percent change from control (negative = decrease, positive = increase), % at 10 µM;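 active = membrane potential signal moved up or down beyond 5 SD of buffer control wells, in both duplicate plates, actives on both sides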;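 also: plate controls were assay buffer wells for no effect and DAMGO maximal-effect wells for full effect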
TRPC4 ctr inh 2: second check of whether TRPC6 modulators also affect mouse TRPC4. hit rate 55% among 2,400. HEK293 TRPC4/mu-opioid, membrane potential dye fluorescence; stimulated with maximal-effect DAMGO. inhibition, % at 10 µM. shares compounds with TRPC6 inhibitor;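 active = drop in membrane potential signal beyond 5 SD of the control wells in both duplicate plates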;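 also: TRPC4 counter screen for TRPC6 hits run under conditions tuned for TRPC6 not TRPC4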
TRPC6 inh conf: mouse TRPC6 inhibitor confirmation. AID 488960. shares compounds with TRPC6 inhibitor. HEK293-TRPC6, membrane potential dye, ACh-evoked depolarization. inhibition, % at 10 µM. hit rate 43% among 3,300;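 active = fluorescence ratio falls more than 5 SD below the full-stimulation control mean, in both duplicate runs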;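 also: integrated fluorescence ratio of peak minus minimum over baseline after agonist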
TRPC6 act conf: confirmation of mouse TRPC6 activators | shares compounds with TRPC6 inhibitor | HEK293-TRPC6 membrane potential dye fluorescence, FDSS | activation, % at 10 µM | hit rate 11% among 2,800 | AID 488961;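 active = ratio signal rise beyond 5 SD above unstimulated control wells' mean, seen in both duplicate runs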;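 also: plate controls were buffer EC0 wells for no effect and acetylcholine ECmax response for full effect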
Active calls of the source: *. This is a sample that favours compounds with a hit; in the whole collection about 2.3% have one here.

C=CCn1c(=N)c(C(=O)NCCCOC)cc2c(=O)n3cc(C)ccc3nc21 was read as TRPC4 block inactive, TRPC6 inhibitor -7.5*, TRPC4 potent inactive, TRPC4 agonist inactive, TRPC6 activator inactive, TRPC4 spec 2 inactive, TRPC4 spec 2.7%*, HEK293 MPD ctr 2-1 -54%*, HEK293 MPD ctr-1 4.9%*, TRPC6 inh conf inactive and TRPC6 act conf inactive.
Nc1ccccc1Nc1nc2ccccc2[nH]1 was read as TRPC4 block inactive, TRPC6 inhibitor -5.5*, TRPC4 potent inactive, TRPC4 agonist inactive, TRPC6 activator inactive, HEK293 MPD ctr-2 340%*, HEK293 MPD ctr 2-2 inactive, TRPC4 ctr mod 88%*, TRPC4 ctr inh 2 inactive and TRPC6 inh conf inactive.
For O=C(C1=C[C@@H](c2ccc(Br)cc2)C[C@@H](OCCCCO)O1)N1CCN(Cc2ccccc2)CC1 the results were TRPC4 block inactive, TRPC6 inhibitor inactive, TRPC4 potent inactive, TRPC4 agonist inactive and TRPC6 activator inactive.
Screening Cc1ccc2nc(C)c3c(c2c1)N(c1ccc(F)cc1)CC3 returned TRPC4 block -6*, TRPC6 inhibitor -9.6*, TRPC4 potent inactive, TRPC4 agonist inactive, TRPC6 activator inactive, TRPC4 spec 2 34%*, TRPC4 spec inactive, HEK293 MPD ctr 2-1 27%*, HEK293 MPD ctr-1 -194%*, TRPC6 inh conf 105%* and TRPC6 act conf inactive.
For CCOC(=O)c1ccc(NC(=O)NCCc2cnc[nH]2)cc1 the results were TRPC4 block inactive, TRPC6 inhibitor -6.8*, TRPC4 potent inactive, TRPC4 agonist 175*, TRPC6 activator inactive, TRPC4 spec 2 69%*, TRPC4 spec 64%*, HEK293 MPD ctr 2-1 inactive, HEK293 MPD ctr-1 inactive, TRPC6 inh conf inactive and TRPC6 act conf inactive.
N#CC1=C(N)Oc2cc(N)ccc2C1c1ccc(Cl)cc1 (stereo not given) was read as TRPC4 block inactive, TRPC6 inhibitor inactive, TRPC4 potent inactive, TRPC4 agonist inactive, TRPC6 activator 12*, HEK293 MPD ctr-2 inactive, HEK293 MPD ctr 2-2 inactive, TRPC4 ctr mod inactive, TRPC4 ctr inh 2 inactive, TRPC6 inh conf inactive and TRPC6 act conf inactive.
For Nc1[nH]nc2nc(NCc3ccccc3)c3c(c12)CCN(Cc1ccccc1)C3 the results were TRPC4 block inactive, TRPC6 inhibitor -5.4*, TRPC4 potent inactive, TRPC4 agonist inactive, TRPC6 activator inactive, HEK293 MPD ctr-2 inactive, HEK293 MPD ctr 2-2 inactive, TRPC4 ctr mod -16%*, TRPC4 ctr inh 2 49%*, TRPC6 inh conf 42%* and TRPC6 act conf inactive.
c1cncc(-c2nc(NCCCn3ccnc3)c3ccccc3n2)c1 was read as TRPC4 block inactive, TRPC6 inhibitor inactive, TRPC4 potent inactive, TRPC4 agonist inactive and TRPC6 activator inactive.
For Cc1ccc(CN(C(=O)COc2ccc(Br)cc2)C2CCS(=O)(=O)C2)o1 (stereo not given) the results were TRPC4 block inactive, TRPC6 inhibitor inactive, TRPC4 potent inactive, TRPC4 agonist inactive and TRPC6 activator inactive.
Screening CC(=O)c1cccc(N(CC(=O)NC2CCCCC2)C(=O)Cn2nnc(-c3ccccc3)n2)c1 returned TRPC4 block inactive, TRPC6 inhibitor inactive, TRPC4 potent inactive, TRPC4 agonist inactive and TRPC6 activator inactive.
Nc1ccc(Sc2ccc([N+](=O)[O-])cc2)cc1 was read as TRPC4 block -6*, TRPC6 inhibitor inactive, TRPC4 potent inactive, TRPC4 agonist inactive and TRPC6 activator inactive.
`O=C(C1=NN[C@@H]2C(=O)N(Cc3ccccc3)C(=O)[C@H]12)c1ccc([N+](=O)[O-])cc1` gave TRPC4 block inactive, TRPC6 inhibitor inactive, TRPC4 potent inactive, TRPC4 agonist inactive and TRPC6 activator inactive.
Screening Cc1c(C(=O)N2CCCCC2)c(S(=O)(=O)Nc2ccc(F)cc2F)c(C)n1C returned TRPC4 block inactive, TRPC6 inhibitor inactive, TRPC4 potent inactive, TRPC4 agonist inactive and TRPC6 activator inactive.
Screening CCc1ccc(NC(=O)c2cnc(SC)nc2C)cc1 returned TRPC4 block inactive, TRPC6 inhibitor inactive, TRPC4 potent inactive, TRPC4 agonist inactive and TRPC6 activator inactive.
Oc1ccc(-c2[nH]ncc2-c2ccc(Cl)cc2)c(O)c1 was read as TRPC4 block inactive, TRPC6 inhibitor -7.4*, TRPC4 potent inactive, TRPC4 agonist inactive, TRPC6 activator inactive, HEK293 MPD ctr-2 -74%*, HEK293 MPD ctr 2-2 inactive, TRPC4 ctr mod -22%*, TRPC4 ctr inh 2 79%*, TRPC6 inh conf 46%* and TRPC6 act conf inactive.
`O=C(Nc1nc(-c2ccc(F)c(F)c2)cs1)Nc1ccc(F)cc1F` gave TRPC4 block inactive, TRPC6 inhibitor inactive, TRPC4 potent inactive, TRPC4 agonist inactive and TRPC6 activator inactive.
